Results on 3 molecules are retold here after ChEMBL document CHEMBL1142577, “Asimitrin and 4-hydroxytrilobin, new bioactive annonaceous acetogenins from the seeds of Asimina triloba possessing a bis-tetrahydrofuran ring” (J Nat Prod, 2005).

For one data set, the system named is Artemia. As to the kind of experiment: Toxicity in brine shrimp. Format: organism-based. The following applies: in vivo. The method, boiled down: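 Brine shrimp lethality test (BST) on brine shrimp larvae, run routinely on extracts, fractions and isolated compounds, with lethality as the read-out.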
For a further data set, the system named is A549. In words: Cytotoxicity against human A549 cells after 7 days by MTT assay. It is filed as functional. The following applies: A549, 168 h, read-out: ED50 (the source's name). The method, boiled down: (§1)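 Seven-day in vitro MTT cytotoxicity test on human tumour lines, run with adriamycin as positive control under standard protocols. Cell line origins: A-549 lung carcinoma, MCF-7 breast carcinoma, HT-29 colon adenocarcinoma, A-498 kidney carcinoma, PC-3 prostate adenocarcinoma, MIA PaCa-2 pancreatic carcinoma.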
For orientation: Formazan colour is commonly taken as a measure of viable cells.

For another data set, the system named is MCF7. As to the kind of experiment: Cytotoxicity against human MCF7 cells after 7 days by MTT assay. Format: functional. Particulars: MCF7, 168 h, read-out: ED50 (the source's name). The procedure, abridged: as §1
The subject of the next data set is HT-29. As to the kind of experiment: Cytotoxicity against human HT-29 cells after 7 days by MTT assay. It is filed as functional. The method, boiled down: as §1
In the next data set the test system is PC-3. As to the kind of experiment: Cytotoxicity against human PC-3 cells after 7 days by MTT assay. Format: functional. The procedure, abridged:
as §1

For the next data set, the system named is MIA PaCa-2. In words: Cytotoxicity against human MIA PaCa2 cells after 7 days by MTT assay. It is filed as functional. The method, boiled down:
as §1

A further data set deals with A498. As to the kind of experiment: Cytotoxicity against human A-498 cells after 7 days by MTT assay. Particulars: A498, 168 h, read-out: ED50 (the source's name). It is filed as functional. The method, boiled down:
as §1

≈ marks a conversion by molar mass, not a printed value.

`CCCCCCCCCC[C@@H](O)[C@H]1CC[C@H]([C@H]2C[C@@H](O)[C@H]([C@H](O)CCCCCCCCCC[C@@H](O)CC3=C[C@H](C)OC3=O)O2)O1` [ASIMITRIN]: the LC50 with Artemia was 2.07 ×10⁻² ug/ml. Also, the EC50 turned out to be 1.19 µg/mL (≈ 1.86 µM) in the data set with A549, 2.12 µg/mL (≈ 3.32 µM) in the data set on MCF7 and 0.75 µg/mL (≈ 1.17 µM) in the data set on A498. Also, the ED50 in the data set on HT-29 was 1.19 ×10⁻⁴ ug/ml; in the data set with PC-3 it was 1.72 ×10⁻⁶ ug/ml; with MIA PaCa-2 it was 2.11 ×10⁻⁴ ug/ml.
Take `COc1cccc2c1C(=O)c1c(O)c3c(c(O)c1C2=O)C[C@@](O)(C(=O)CO)C[C@@H]3O[C@H]1C[C@H](N)[C@H](O)[C@H](C)O1` [DOXORUBICIN]: the EC50 with A549 worked out at 0.00622 µg/mL (≈ 0.0114 µM); with MCF7 it was 0.953 µg/mL (≈ 1.75 µM); in the data set with HT-29 (Homo sapiens, HT-29, 168 h, read-out: ED50 (the source's name)) it was 0.0287 µg/mL (≈ 0.0528 µM); in the data set on PC-3 (Homo sapiens, PC-3, 168 h, read-out: ED50 (the source's name)), 0.0577 µg/mL (≈ 0.106 µM); with MIA PaCa-2 (Homo sapiens, MIA PaCa-2, 168 h, read-out: ED50 (the source's name)) it was 6.1 ng/mL (≈ 0.0112 µM); with A498 it was 0.00286 µg/mL (≈ 0.00526 µM).
On to `CCCCCCCCCC[C@@H](O)[C@H]1CC[C@@H]([C@H]2CC[C@H]([C@H](O)CCCCC(O)CCCCC[C@@H](O)CC3=C[C@H](C)OC3=O)O2)O1` (stereo not given in full), for which the LC50 in the data set on Artemia is 7 ×10⁻² ug/ml. The EC50 came to 1.54 µg/mL (≈ 2.41 µM) in the data set with A549, 3.79 µg/mL (≈ 5.93 µM) with MCF7 and 0.0362 µg/mL (≈ 0.0567 µM) in the data set with A498. The ED50 is 1.54 ×10⁻⁶ ug/ml with HT-29, 2.01 ×10⁻⁴ ug/ml in the data set with PC-3 and 2.01 ×10⁻⁴ ug/ml in the data set on MIA PaCa-2.
